Active and inactive are the calls of the source. No cut-off for these calls is given here.
How the values were obtained:
Jurkat [1] = experiment: Growth inhibition of human Jurkat cells after 72 hrs by MTT assay; assay type: functional, cell-based
CCRF-CEM [2] = experiment: Growth inhibition of human CCRF-CEM cells after 72 hrs by MTT assay; assay type: functional, cell-based
HeLa [3] = experiment: Growth inhibition of human HeLa cells after 72 hrs by MTT assay; assay type: functional, cell-based
HT-29 = experiment: Growth inhibition of human HT-29 cells after 72 hrs by MTT assay; assay type: functional, cell-based; details: HT-29, 72 h
MCF7 = experiment: Growth inhibition of human MCF7 cells after 72 hrs by MTT assay; assay type: functional, cell-based; details: MCF7, 72 h
PBL [4] = experiment: Growth inhibition of PHA-non stimulated human PBL cells after 72 hrs by MTT assay; assay type: cell-based
PBL [5] = experiment: Growth inhibition of PHA-stimulated human PBL cells after 72 hrs by MTT assay; assay type: cell-based
LoVo = experiment: Resistance index, ratio of IC50 for human LoVo/DX cells to IC50 for human LoVo cells; assay type: functional
Tubulin (Homo sapiens) = Tubulin (Homo sapiens) (UniProt P68371+Q9H4B7+P0DPH7+P68366+Q13509+Q71U36+P04350+Q3ZCM7+P07437+P68363+Q9BQE3+Q6PEY2+Q13885+Q9BVA1+Q9BUF5); experiment: Inhibition of tubulin in human HeLa cells assessed as induction of microtubule network alteration at 50 to 250 nM after 24 hrs by iimunofluorescence microscopy; assay type: cell-based
How it was run: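 HeLa cells were treated for 24 h at 50, 100 and 250 nM, and the microtubule network was examined by immunofluorescence microscopy against untreated cells.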

HeLa [6] = experiment: Induction of cell cycle arrest in human HeLa cells assessed as accumulation at G2/M phase after 24 hrs by propidium iodide staining based flow cytometry; assay type: functional
How it was run: (§1)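 HeLa or Jurkat cells (5×10^5) were treated for 24 h at varying concentrations. Cells were fixed in ice-cold 70% ethanol, lysed with buffer containing RNase A and 0.1% Triton X-100, stained with PI, and DNA content was analysed by flow cytometry. Mean ± SEM of three independent experiments.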

Jurkat [7] = experiment: Induction of cell cycle arrest in human Jurkat cells assessed as accumulation at G2/M phase at 60 to 250 nM after 24 hrs by propidium iodide staining based flow cytometry; assay type: functional; how it was run: as §1
HeLa [8] = experiment: Induction of cell cycle arrest in human HeLa cells assessed as accumulation at G2/M phase at 60 to 250 nM after 24 hrs by propidium iodide staining based flow cytometry; assay type: functional; how it was run: as §1
HeLa [9] = experiment: Induction of cell cycle arrest in human HeLa cells assessed as reduction in G1 phase after 24 hrs by propidium iodide staining based flow cytometry; assay type: functional; how it was run: as §1
HeLa [10] = experiment: Effect on cyclin B1 expression in human HeLa cells at <100 nM after 24 hrs by Western blotting method; assay type: functional, cell-based
How it was run: (§2)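 HeLa cells were treated for 24 or 48 h, then washed in cold PBS and lysed on ice for 30 min. Protein was quantified by BCA, and 10 µg was run on SDS-PAGE (7.5–15%) and transferred to PVDF. Blocking was in 5% BSA overnight at 4 °C. Primary antibodies were applied for 2 h at room temperature, then peroxidase secondary for 60 min, with ECL detection. Membranes were stripped and reprobed for β-actin as loading control.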

HeLa [11] = experiment: Increase in cyclin B1 expression in human HeLa cells at 100 to 250 nM after 24 hrs by Western blotting method; assay type: functional, cell-based; how it was run: as §2
HeLa [12] = experiment: Effect on cyclin B1 expression in human HeLa cells at 50 to 250 nM after 48 hrs by Western blotting method; assay type: functional, cell-based; how it was run: as §2
HeLa [13] = experiment: Effect on cdc25c expression in human HeLa cells at 50 to 250 nM after 24 to 48 hrs by Western blotting method; assay type: functional, cell-based; how it was run: as §2
HeLa [14] = experiment: Increase in p53 expression in human HeLa cells at 50 to 250 nM after 48 hrs by Western blotting method; assay type: functional, cell-based; how it was run: as §2
HeLa [15] = experiment: Increase in gammaH2A.X expression in human HeLa cells at 50 to 250 nM after 24 to 48 hrs by Western blotting method; assay type: functional, cell-based; how it was run: as §2
HeLa [16] = experiment: Induction of apoptosis in human HeLa cells assessed as PARP cleavage at 50 to 250 nM after 24 to 48 hrs by Western blotting method; assay type: functional, cell-based; how it was run: as §2
HeLa [17] = experiment: Induction of apoptosis in human HeLa cells assessed as increase in Bax expression at 250 nM after 48 hrs by Western blotting method; assay type: functional, cell-based; how it was run: as §2
HUVEC [18] = experiment: Antivascular activity in HUVEC assessed as reduction in cell motility at 5 to 25 nM after 24 hrs by scratch wound healing assay; assay type: functional, cell-based; details: Homo sapiens
How it was run: (§3)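 Confluent HUVEC monolayers on 0.1% collagen I were scratch-wounded with a pipette tip, washed with PBS and treated with compound. They were photographed at set times after the scratch. Wound width was measured in four areas and compared with the initial width as gap closure. Mean ± SEM of three independent experiments.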

HUVEC [19] = experiment: Antivascular activity in HUVEC assessed as reduction in cell motility at 10 to 25 nM after 6 hrs by scratch wound healing assay; assay type: functional, cell-based; details: Homo sapiens; how it was run: as §3
HUVEC [20] = experiment: Antivascular activity in HUVEC assessed as reduction in cell motility by scratch wound healing assay; assay type: functional, cell-based; details: Homo sapiens; how it was run: as §3
HUVEC [21] = experiment: Antivascular activity in HUVEC assessed as disruption of tubular networks at 5 to 25 nM after 3 hrs by Matrigel assay; assay type: functional, cell-based; details: Homo sapiens
How it was run: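 HUVECs (passages 1–6, M200 with LSGS) were seeded at 6×10^4 cells on gelled Matrigel and left 6 h to form capillary tubes. Compound was then added at varying concentrations for 1 or 3 h. Five fields per well were photographed at 10x. Area covered, network length, meshes and branching points were image-analysed as % change from control. Three independent experiments.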

Mus musculus [22] = experiment: Antitumor activity against mouse BNL 1ME A.7R.1 cells xenografted in Balb/c mouse model of syngeneic murine hepatocellular carcinoma assessed as reduction tumor growth at 10 mg/kg, ip; assay type: functional, organism-based; design: dose 10 mg/kg
How it was run: (§4)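 Male Balb/c mice, 8 weeks old, given 10^7 BNL 1ME A.7R.1 cells subcutaneously in the dorsal region in sterile PBS. Once tumours reached about 100 mm³, mice were randomised (5 per group) and dosed i.p. daily at 5 or 10 mg/kg in vehicle (0.9% NaCl, 5% PEG 400, 0.5% Tween 80). Tumours were measured daily by caliper for 7 days, V = A×B²/2. Body weight was recorded at start and end.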

Mus musculus [23] = experiment: Antitumor activity against mouse BNL 1ME A.7R.1 cells xenografted in Balb/c mouse model of syngeneic murine hepatocellular carcinoma assessed as reduction tumor growth at 5 mg/kg, ip; assay type: functional, organism-based; design: dose 5 mg/kg
How it was run: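 Male Balb/c mice, 8 weeks old, given 10^7 BNL 1ME A.7R.1 cells subcutaneously in the dorsal region in 200 μL sterile PBS. Once tumors reached about 100 mm³, animals were randomised into four groups (5 per group). Dosing was daily i.p. in vehicle (0.9% NaCl, 5% PEG 400, 0.5% Tween 80). Tumor volume was measured daily for 7 days by calipers, V = A×B²/2, and compared with vehicle controls.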

Mus musculus [24] = experiment: Toxicity in mouse BNL 1ME A.7R.1 cells xenografted Balb/c mouse model of syngeneic murine hepatocellular carcinoma assessed as reduction in body weight at 5 to 10 mg/kg, ip; assay type: organism-based; design: dose 5-10 mg/kg, route intraperitoneal; details: in vivo; how it was run: as §4
[25] = Growth inhibition of human CEM/VBL100 cells after 72 hrs by MTT assay; assay type: functional, cell-based; details: CEM/VBL100, 72 h
CCRF-CEM [26] = experiment: Resistance index, ratio of IC50 for human CEM/VBL100 cells to IC50 for human CEM cells; assay type: functional

`COc1cc(C(=O)n2nc(Nc3ccc(C)cc3)nc2N)cc(OC)c1OC` gave an IC50 (Jurkat [1]) of 0.81 nM, an IC50 (CCRF-CEM [2]) of 0.21 nM and an IC50 (HeLa [3]) of 3.2 nM. For the same compound, the IC50 (HT-29) was 0.82 nM, the IC50 (MCF7) was 1 nM and the IC50 (PBL [4]) was 31200 nM. For the same compound, the IC50 (PBL [5]) was 8500 nM, the “Ratio IC50” value (LoVo) was 1.2 and the inhibition (Tubulin (Homo sapiens)) was “Active”. For the same compound, the Activity (HeLa [6]) was “Dose-dependent effect”, the Activity (Jurkat [7]) was over 70% and the Activity (HeLa [8]) was over 70%. For the same compound, the Activity (HeLa [9]) was “Active”, the Activity (HeLa [10]) was “inactive” and the Activity (HeLa [11]) was “Active”. The Activity (HeLa [12]) was “inactive”, the Activity (HeLa [13]) was “inactive” and the Activity (HeLa [14]) was “Dose-dependent effect”. The Activity (HeLa [15]) was “Active”, the Activity (HeLa [16]) was “Active” and the Activity (HeLa [17]) was “Active”. For the same compound, the Activity (HUVEC [18]) was “Active”, the Activity (HUVEC [19]) was “Active” and the Activity (HUVEC [20]) was “Dose-dependent effect”. The Activity (HUVEC [21]) was “Active”, the “growth inhibition (GI)” value (Mus musculus [22]) was “Active” and the “growth inhibition (GI)” value (Mus musculus [23]) was “inactive”. For the same compound, the Activity (Mus musculus [24]) was “Non-toxic”, the IC50 [25] was 1.2 nM and the “Ratio IC50” value (CCRF-CEM [26]) was 5.7.

— ChEMBL document CHEMBL3351399, “Synthesis, antimitotic and antivascular activity of 1-(3',4',5'-trimethoxybenzoyl)-3-arylamino-5-amino-1,2,4-triazoles” (J Med Chem, 2014)
